TLR4-MyD88 BLA – TLR4-MyD88 interaction inhibition in cells; 0.18% of 200,000 active; AID 861; HeLa CL3-4 TLR4/MyD88 BLA complementation, FRET ratio; inhibition, % at 8.4 µM; O00206+Q99836; in the data active = inhibition above about 25%
CHOP UPR activ – apoptotic UPR (CHOP) activation; activation, % at 10 µM; CHO-CHOP luciferase reporter, luminescence; percent of tunicamycin response over DMSO baseline; 0.34% of 330,000 active;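 active = at 10 µM dose, activation of 40% or more, normalized to positive control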
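System: CHO CHOP reporter cells. Amount: 500 cells per well. Buffer or medium: F12 medium, 10% FBS. Compound dosing: one dose, 10 µM in 0.5% DMSO. Incubation: 6 h compound exposure at 37 °C after overnight seeding. Technique: Steady-Glo luciferase luminescence. Benchmarks: tunicamycin and DMSO controls.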
TLR9-MyD88 block – TLR9-MyD88 interaction inhibition; Q9NR96+Q99836; CHO BLA complementation TLR9-MyD88, CCF4 FRET ratio; inhibition, % at 4.98 µM; 0.21% of 340,000 active; AID 504734;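 active = inhibition above the mean over all tested compounds plus 3 SD, cut at about 21% in these data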
CHOP inh – CHOP inhibition in unfolded protein response. CHO-K1 CHOP-promoter luciferase, tunicamycin-induced, 15-18 h. inhibition, % at 10 µM. 3.8% of 220,000 active;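 active = compounds that reduced the stress-induced luciferase reporter signal by more than about 70% of percent inhibition, limit read from the data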
XBP1 UPR activ – activators of adaptive arm of unfolded protein response (XBP1); 0.33% of 330,000 active; activation, % at 20 µM; CHO-XBP1 luciferase reporter, IRE1-XBP1 UPR activation, luminescence; percent of tunicamycin response, DMSO as zero;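 active = versus positive control, 20 µM dose yields 30% or more activation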
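Material – CHO cell line with stable XBP1 luciferase reporter · Buffer or medium – F12 plus 10% FBS · Compound – single point, 20 µM final compound, 1% DMSO · Schedule – 16-18 h cell attachment at 37 °C, then 6 h compound exposure · Signal – Steady-Glo luminescence read · Benchmarks – high control tunicamycin 10 µg/mL final, low control DMSO vehicle only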
NOD2-RIPK2 inh – NOD2-RIPK2 protein interaction inhibition; O43353; CHO BLA complementation NOD2-RIPK2, CCF4 ratio; inhibition, % at 4.98 µM; 0.38% of 360,000 active; in the data active = inhibition above about 21%
Target sequence (O43353 whole entry, looked up): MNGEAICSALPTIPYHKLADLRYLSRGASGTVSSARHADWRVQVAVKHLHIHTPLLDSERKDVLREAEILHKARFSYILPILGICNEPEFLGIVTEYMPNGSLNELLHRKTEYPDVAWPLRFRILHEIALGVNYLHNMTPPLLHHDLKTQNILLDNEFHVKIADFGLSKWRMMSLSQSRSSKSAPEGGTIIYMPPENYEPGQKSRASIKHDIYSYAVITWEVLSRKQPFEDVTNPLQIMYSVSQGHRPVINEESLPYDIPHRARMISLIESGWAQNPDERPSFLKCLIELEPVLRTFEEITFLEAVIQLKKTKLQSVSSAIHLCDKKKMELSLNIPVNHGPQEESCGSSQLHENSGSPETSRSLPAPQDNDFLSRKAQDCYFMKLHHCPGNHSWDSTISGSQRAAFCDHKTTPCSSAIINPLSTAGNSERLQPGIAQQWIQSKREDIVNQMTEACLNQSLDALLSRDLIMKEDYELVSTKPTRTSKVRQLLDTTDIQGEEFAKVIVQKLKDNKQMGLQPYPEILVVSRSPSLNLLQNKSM
A number is an active result. Shown is part of a subset that was picked to be rich in hits.

How did Cc1cc(N=Cc2c(O)n(-c3ccc(C)c(C)c3)c(=O)c3ccccc23)no1 do in these assays?
TLR4-MyD88 BLA: inactive; CHOP inh: inactive

Results for O=C(COC(=O)CNS(=O)(=O)c1c(Cl)cccc1Cl)Nc1ccccc1Sc1ccccc1 ?
TLR4-MyD88 BLA: inactive; CHOP UPR activ: inactive; TLR9-MyD88 block: inactive; CHOP inh: inactive; XBP1 UPR activ: inactive; NOD2-RIPK2 inh: inactive

What do the screens show for `Cc1ccc(S(=O)(=O)N(CC(O)CN2C(=O)NC(C)(C)C2=O)c2ccccc2)cc1` (stereo not drawn)?
TLR4-MyD88 BLA: inactive; CHOP UPR activ: inactive; TLR9-MyD88 block: inactive; CHOP inh: inactive; XBP1 UPR activ: inactive; NOD2-RIPK2 inh: inactive

How did COC(=O)C1=C(C)N=C2SC(C#N)=C(N)N2C1c1ccc(OCc2ccccc2)cc1 (stereo not drawn) do in these assays?
TLR4-MyD88 BLA: inactive; CHOP UPR activ: inactive; TLR9-MyD88 block: inactive; CHOP inh: 88; XBP1 UPR activ: inactive; NOD2-RIPK2 inh: inactive

Results for O=C(Nc1cccc(F)c1)C1CC(=O)N(c2ccc(Br)cc2)C1 (stereo not drawn) ?
TLR4-MyD88 BLA: inactive; CHOP UPR activ: inactive; TLR9-MyD88 block: inactive; CHOP inh: inactive; XBP1 UPR activ: inactive; NOD2-RIPK2 inh: inactive

How did O=C1COc2ccc(C(=O)COC(=O)c3sc4ccccc4c3Cl)cc2N1 do in these assays?
TLR4-MyD88 BLA: inactive; CHOP UPR activ: inactive; TLR9-MyD88 block: inactive; CHOP inh: inactive; XBP1 UPR activ: 47; NOD2-RIPK2 inh: inactive

What do the screens show for `CCc1ccc(-c2ccc(C(=O)C(F)(F)F)[nH]2)cc1`?
TLR4-MyD88 BLA: inactive; CHOP UPR activ: inactive; TLR9-MyD88 block: inactive; CHOP inh: inactive; XBP1 UPR activ: inactive; NOD2-RIPK2 inh: inactive

What do the screens show for `COc1cc(OC)cc(-n2nnnc2SCC(=O)N2CCCc3ccccc32)c1`?
TLR4-MyD88 BLA: inactive; CHOP UPR activ: inactive; TLR9-MyD88 block: inactive; CHOP inh: inactive; XBP1 UPR activ: inactive; NOD2-RIPK2 inh: inactive

How did CCOC(=O)Cc1c(C)c2ccc(N(CC)CC)cc2oc1=O do in these assays?
TLR4-MyD88 BLA: inactive; CHOP UPR activ: inactive; TLR9-MyD88 block: inactive; CHOP inh: inactive; XBP1 UPR activ: inactive; NOD2-RIPK2 inh: inactive

What do the screens show for `CC(C)(C)NC(=O)NC(=O)COC(=O)CCC1CCCC1`?
CHOP UPR activ: inactive; TLR9-MyD88 block: inactive; CHOP inh: 77; XBP1 UPR activ: inactive; NOD2-RIPK2 inh: inactive

How did CC(C)[C@H](NC(=O)c1ccccc1)C(=O)OCC(=O)N1CCCc2ccccc21 do in these assays?
TLR4-MyD88 BLA: inactive; CHOP UPR activ: inactive; TLR9-MyD88 block: inactive; CHOP inh: inactive; XBP1 UPR activ: inactive; NOD2-RIPK2 inh: inactive

How did CC(C)=CCC/C(C)=C/Cc1c(O)ccc(C(=O)/C=C/c2ccc(O)cc2)c1O do in these assays?
TLR4-MyD88 BLA: inactive; CHOP UPR activ: inactive; TLR9-MyD88 block: inactive; CHOP inh: 86; XBP1 UPR activ: inactive; NOD2-RIPK2 inh: inactive

How did C=CCNC(=O)COC(=O)c1c2c(nc3ccccc13)CCC2 do in these assays?
CHOP UPR activ: inactive; TLR9-MyD88 block: inactive; XBP1 UPR activ: inactive; NOD2-RIPK2 inh: inactive

What do the screens show for `Cc1ccc(S(=O)(=O)N2CCCCC2C(=O)N(C)c2ccccc2)cc1` (stereo not drawn)?
CHOP UPR activ: inactive; TLR9-MyD88 block: inactive; XBP1 UPR activ: inactive; NOD2-RIPK2 inh: inactive

Results for CCCCN1C[C@H](Cc2ccccc2)[C@@H](CC(=O)NC)C1=O ?
TLR9-MyD88 block: inactive; NOD2-RIPK2 inh: inactive

How did COc1ccccc1-c1nnc(SCC(=O)NCc2c(C)c(Cl)cc(C(C)C)c2O)o1 do in these assays?
TLR4-MyD88 BLA: inactive; CHOP UPR activ: inactive; TLR9-MyD88 block: inactive; CHOP inh: 75; XBP1 UPR activ: inactive; NOD2-RIPK2 inh: inactive

Results for CSCCC(NC(=O)C12CC3CC(CC(C3)C1)C2)C(=O)OCC(=O)c1ccc(Cl)cc1 (stereo not drawn) ?
TLR4-MyD88 BLA: inactive; CHOP UPR activ: inactive; TLR9-MyD88 block: inactive; CHOP inh: 75; XBP1 UPR activ: inactive; NOD2-RIPK2 inh: inactive

What do the screens show for `Cc1cc(-n2c(C)cc(C(=O)CSc3ncnc4ccccc34)c2C)no1`?
TLR4-MyD88 BLA: inactive; CHOP UPR activ: inactive; TLR9-MyD88 block: inactive; CHOP inh: 70; XBP1 UPR activ: inactive; NOD2-RIPK2 inh: inactive

Results for Cc1ccc(C(=O)N(CC(=O)NC2CCCC2)c2ccccc2Cl)s1 ?
CHOP UPR activ: inactive; TLR9-MyD88 block: inactive; XBP1 UPR activ: inactive; NOD2-RIPK2 inh: inactive

Results for Cc1ccc(-c2nc(P(=O)(c3ccccc3)c3ccccc3)c(N3CCOCC3)o2)cc1 ?
TLR4-MyD88 BLA: inactive; CHOP UPR activ: inactive; TLR9-MyD88 block: inactive; CHOP inh: inactive; XBP1 UPR activ: inactive; NOD2-RIPK2 inh: inactive

How did Cc1cc2ncn(C(=O)c3c(-c4ccccc4Cl)noc3C)c2cc1C do in these assays?
TLR4-MyD88 BLA: inactive; CHOP UPR activ: inactive; TLR9-MyD88 block: inactive; CHOP inh: 76; XBP1 UPR activ: inactive; NOD2-RIPK2 inh: inactive

From PubChem
